Measured values: ChEMBL document CHEMBL3259783, “Inhibitory effects of novel synthetic methimazole derivatives on mushroom tyrosinase and melanogenesis” (Bioorg Med Chem, 2014)
Calls of active or inactive are those of the source. The calls are words filed in the database; no cut-off is given here.

Columns and labels:
[1] = target: T1, Tyrosinase (Agaricus bisporus) (UniProt O42713); test: (§1) Inhibition of mushroom tyrosinase-mediated L-tyrosine hydroxylation after 30 mins by ELISA
T1 sequence (whole entry): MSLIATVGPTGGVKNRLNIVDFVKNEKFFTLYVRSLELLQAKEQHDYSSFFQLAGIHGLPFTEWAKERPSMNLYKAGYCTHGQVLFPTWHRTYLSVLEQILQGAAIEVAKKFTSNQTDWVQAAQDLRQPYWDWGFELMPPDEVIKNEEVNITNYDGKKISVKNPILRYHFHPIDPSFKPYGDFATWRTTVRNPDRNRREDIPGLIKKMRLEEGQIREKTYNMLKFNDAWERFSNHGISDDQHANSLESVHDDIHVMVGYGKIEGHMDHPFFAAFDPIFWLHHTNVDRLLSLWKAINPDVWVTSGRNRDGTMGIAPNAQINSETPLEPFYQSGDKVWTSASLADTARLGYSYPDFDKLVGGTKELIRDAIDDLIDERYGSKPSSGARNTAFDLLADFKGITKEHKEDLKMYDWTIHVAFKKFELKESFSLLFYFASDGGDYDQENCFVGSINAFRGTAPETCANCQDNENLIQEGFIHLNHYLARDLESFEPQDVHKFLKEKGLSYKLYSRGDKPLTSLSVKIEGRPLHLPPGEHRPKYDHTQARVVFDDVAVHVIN
Procedure, shortened: (§2)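 Mushroom tyrosinase with L-tyrosine substrate; dipotassium hydrogen phosphate buffer as vehicle control. Mixture held 25 °C for 30 min, dopachrome read at 475 nm. Inhibition % = (1 − ABSsample/ABScontrol) × 100. IC50 from regression of the dose–response curve; triplicate, mean ± SD of 3 independent runs.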

[2] = (§3) Antimelanogenic activity in mouse B16/F10 cells assessed as inhibition of alpha-MSH-induced melanin formation at 1 mM after 24 hrs by ELISA relative to control; format: functional; conditions: B16-F10, 24 h
Procedure, shortened: (§4)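 B16/F10 cells seeded 1 × 10^5 per well, grown 48 h at 37 °C, 5% CO2; stimulated with 100 nM α-MSH for 24 h, then exposed to 1 mM test agent (kojic acid reference) for 24 h. After PBS washes, pellets dissolved in 1 N NaOH/10% DMSO, 1 h at 80 °C; A405 read. Content = sample/control × 100%; triplicate, mean ± SD.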

[3] = target: T1, Tyrosinase (Agaricus bisporus); test: Mixed-type inhibition of mushroom tyrosinase-mediated L-tyrosine oxidation assessed as enzyme-substrate-inhibitor complex after 10 mins by Lineweaver-Burk plot analysis
[4] = target: T2, Tyrosinase (Agaricus bisporus, UniProt O42713); test: Mixed-type inhibition of mushroom tyrosinase-mediated L-tyrosine oxidation assessed as enzyme-inhibitor complex after 10 mins by Lineweaver-Burk plot analysis
T2 sequence (O42713 whole entry): T1 sequence (whole entry)

[5] = Cytotoxicity against mouse B16/F10 cells at 2 mM after 24 hrs by MTT assay; format: cell-based; conditions: b16-f10, 24 h, 2000 µM
Procedure, shortened: (§5)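 B16/F10 cells in DMEM with 10% FBS, penicillin, streptomycin and amphotericin at 37 °C, 5% CO2. Seeded 3 × 10^4 per well, adhered 24 h, exposed to 1 or 2 mM compound in fresh DMEM for 24 h. MTT (0.5 mg/mL in PBS) added for 40 min at 37 °C; formazan dissolved in DMSO, A570 read. Viability as % of untreated control; triplicate.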

[6] = target: T2, Tyrosinase; test: as §1; procedure, shortened: as §2
[7] = Cytotoxicity against mouse B16/F10 cells at 1 mM after 24 hrs by MTT assay; format: cell-based; conditions: b16-f10, 24 h, 1000 µM; procedure, shortened: as §5
[8] = target: T1, Tyrosinase (Agaricus bisporus); test: Noncompetitive inhibition of mushroom tyrosinase-mediated L-tyrosine oxidation assessed as enzyme-substrate-inhibitor complex after 10 mins by Lineweaver-Burk plot analysis
[9] = target: T2, Tyrosinase; test: Noncompetitive inhibition of mushroom tyrosinase-mediated L-tyrosine oxidation assessed as enzyme-inhibitor complex after 10 mins by Lineweaver-Burk plot analysis
[10] = tested on: B16-F10; test: as §3; format: functional; procedure, shortened: as §4

Q: With COC(=O)C(N)Cn1ccn(C)c1=S (stereo not drawn) as the compound, how does the inhibition [1] read?
A: inactive

Q: For Cn1ccnc1S [METHIMAZOLE], which inhibition [1] is on record?
A: Dose-dependent effect

Q: What about the inhibition at 1000 µM [2] of the same compound?
A: 88.7%

Q: What about the Kis [3] of the same compound?
A: 1.91 mM

Q: For COC(=O)C(Cn1ccn(C)c1=S)NC(=O)OC(C)(C)C (stereo not drawn), which inhibition [1] is on record?
A: inactive

Q: Which Ki [4] does the source give for Cn1cc[nH]c1=S [METHIMAZOLE] here?
A: 0.47 mM

Q: And the Activity [5]?
A: Toxic

Q: And the IC50 [6]?
A: 1.43 mM

Q: For Cn1ccn(CC(N)C(=O)O)c1=S (stereo not drawn), which inhibition [1] is on record?
A: inactive

Q: With Cn1ccn(C(=O)OC(C)(C)C)c1=S as the compound, how does the Activity [7] read?
A: Non-toxic

Q: And the Activity [5]?
A: Non-toxic

Q: What about the inhibition [1] of the same compound?
A: Dose-dependent effect

Q: What about the IC50 [6] of the same compound?
A: 1.45 mM

Q: What about the Kis [8] of the same compound?
A: 1.75 mM

Q: And the inhibition at 1000 µM [2]?
A: 49.3%

Q: What about the Ki [9] of the same compound?
A: 1.75 mM

Q: Which Activity [7] does the source give for Sc1ncc[nH]1 here?
A: Toxic

Q: What about the Ki [4] of the same compound?
A: 0.57 mM

Q: And the inhibition [1]?
A: Dose-dependent effect

Q: And the IC50 [6]?
A: 4.11 mM

Q: What about the inhibition [10] of the same compound?
A: Active

Q: What about the Kis [3] of the same compound?
A: 2.8 mM

Q: With O=c1cc(CO)occ1O [KOJIC ACID] as the compound, how does the inhibition at 1000 µM [2] read?
A: 56.9%
